According to ChEMBL document CHEMBL1121472, “Derivatives of 5-hydroxy-6-methyl-2-aminotetralin” (1980):
Active and inactive are the calls of the source. The rule behind the calls is not given here.

Legend:
[1] = species on record: Felis catus; test: Inhibition of chronotropic response to cardioaccelerator nerve stimulation in the cat; format: functional
Summary of the method: (§1)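 Cats were bilaterally vagotomized and pretreated iv with atropine sulfate (0.2 mg/kg). Right postganglionic cardioaccelerator nerves were placed on bipolar electrodes and stimulated at 2 Hz, 5-ms pulses, for 30 s at 20–25 V. Heart rate was recorded by cardiotachometer, femoral arterial pressure was monitored, and drugs were given iv via a femoral vein catheter. ED50 is in μmol/kg with 95% CL. Blockade was tested with haloperidol 0.1 mg/kg.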

[2] = tested on: Rattus norvegicus; test: Compound was evaluated for rotational behavior in rats and (contralateral turning) circling response were recorded at a dose of 5.85 umol/Kg; format: functional
Summary of the method: (§2)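 Male Sprague Dawley rats received a unilateral stereotaxic injection of 6-hydroxydopamine hydrobromide (6 μg in 3 μL) into the substantia nigra region (anterior 24, lateral 1.8, vertical 7.0). Drug was then given sc, and contralateral turns were counted over the next 1 h and reported as turns/h at the stated dose.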

[3] = tested on: Rattus norvegicus; test: Compound was evaluated for rotational behavior in rats and (contralateral turning) circling response were recorded at a dose of 11.7 umol/Kg; format: functional; summary of the method: as §2
[4] = tested on: Felis catus; test: Inhibition of chronotropic response to cardioaccelerator nerve stimulation in the cat; NA denotes inactive uM/kg; format: functional, organism-based; summary of the method: as §1
[5] = tested on: Felis catus; test: Inhibition of chronotropic response to cardioaccelerator nerve stimulation in the cat; NI denotes no inhibition up to 1.55 uM/kg; format: functional, organism-based; summary of the method: as §1
[6] = tested on: Rattus norvegicus; test: Compound was evaluated for rotational uM/kg; format: functional, organism-based; summary of the method: as §2
[7] = tested on: Rattus norvegicus; test: Compound was evaluated for rotational behavior in rats and (contralateral turning) circling response were recorded at a dose of 14.0 umol/kg; IA = inactive; format: functional, organism-based; summary of the method: as §2
[8] = species on record: Felis catus; test: Inhibition of chronotropic response to cardioaccelerator nerve stimulation in the cat; NA denotes inactive; format: functional, organism-based; summary of the method: as §1
[9] = tested on: Canis familiaris; test: Compound was evaluated for emesis action in dogs, administered subcutaneously; NA denotes inactive; format: functional, organism-based; conditions: Canis lupus familiaris
Summary of the method: (§3)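 Five adult mongrel dogs, housed singly with food ad libitum, were given drug solutions sc, and vomiting frequency was counted over 1 h. Three doses of apomorphine hydrochloride (0.08, 0.16, 0.32 μmol/kg) as reference and three of the test compound were compared by a 3 × 3 parallel line bioassay to give relative potency with 95% confidence limits.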

[10] = tested on: Rattus norvegicus; test: Compound was evaluated for rotational behavior in rats and (contralateral turning) circling response were recorded at a dose of 0.41 umol/Kg; format: functional; summary of the method: as §2
[11] = tested on: Canis familiaris; test: Compound was evaluated for emesis action in dogs, administered subcutaneously; Range is (0.02-0.08); format: functional, Canis lupus familiaris
[12] = tested on: Canis familiaris; test: Compound was evaluated for emesis action in dogs administered subcutaneously; NA denotes inactive; format: functional, organism-based; conditions: Canis lupus familiaris; summary of the method: as §3
[13] = tested on: Rattus norvegicus; test: Compound was evaluated for rotational behavior in rats and (contralateral turning) circling response were recorded at a dose of 400 umol/Kg; IA=Inactive; format: functional, organism-based
[14] = tested on: Felis catus; test: Inhibition of chronotropic response to cardioaccelerator nerve stimulation in the cat at 10 uM/kg; NA denotes inactive; format: functional, organism-based; summary of the method: as §1

Br.CCCN(CCC)C1CCc2c(ccc(C)c2O)C1 (configuration not stated)
ED50 [1]: 0.025 µmol/kg | Rotational behavior [2]: 131.43 turns hr-1 | Rotational behavior [3]: 346.86 turns hr-1

CCNC1CCc2c(ccc(C)c2O)C1 (configuration not stated)
ED50 [4]: inactive

Cc1ccc2c(c1O)CCC(N)C2 (configuration not stated)
ED50 [5]: No inhibition | Activity [6]: NI

Cc1ccc2c(c1O)CCC(N(C)C)C2 (configuration not stated)
Rotational behavior [7]: inactive

Cc1ccc2c(c1O)CCC(NC(C)C)C2 (configuration not stated)
ED50 [8]: inactive | Potency ratio [9]: inactive

CN1CCc2cccc3c2[C@H]1Cc1ccc(O)c(O)c1-3 [APOMORPHINE]
ED50 [1]: 0.022 µmol/kg | Rotational behavior [10]: 175.21 turns hr-1 | Potency ratio [11]: 0.046

CNC1CCc2c(ccc(C)c2O)C1 (configuration not stated)
Potency ratio [12]: inactive | ED50 [4]: inactive

Br.CCN(CC)C1CCc2c(ccc(C)c2O)C1 (configuration not stated)
ED50 [1]: 0.48 µmol/kg | Rotational behavior [13]: inactive

CCCNC1CCc2c(ccc(C)c2O)C1 (configuration not stated)
ED50 [14]: inactive
